Activity calls are given as the source filed them. No cut-off for these calls is given here. Starred links: 1 amine or outer side, 2 acyl side, 3 side chain; linkers in the order of their positions; H or OH if unused. Non-standard residues stand in square brackets, D forms with d. Residues, ends and D or L forms follow the SMILES beside them. *: point of attachment. X1 = CC[C@H](C)[C@H](OC(=O)[C@@H](C)[C@@H](CC)N[*:1])C(=O)[*:2]; Pentanoyl(2S-OH,3S-Me) = CC[C@H](C)[C@H](O)C(=O)*; X2 = C[C@H](N[*:1])C(=O)C(C)(C)C(=O)[*:2]; NMeF = CN[C@@H](Cc1ccccc1)C(=O)O; NMeI = CC[C@H](C)[C@H](NC)C(=O)O; X3 = CC[C@@H](N*)[C@H](C)C(=O)O; NMeV = CN[C@H](C(=O)O)C(C)C
Tests used:
[1] = test system: NCI-H460; test: Cytotoxicity against human H460 cells after 24 hrs; format: functional, cell-based; conditions: NCI-H460, 24 h
[2] = test system: MDA-MB-435; test: Cytotoxicity against human MDA-MB-435 cells after 24 hrs; format: functional, cell-based; conditions: MDA-MB-435, 24 h
[3] = Cytotoxicity against mouse Neuro2a cells after 24 hrs; format: functional, cell-based; conditions: N2a
[4] = test system: HCT-116; test: Selectivity ratio, IC50 for human H460 cells to IC50 for human HCT116 cells; format: functional
[5] = test system: MDA-MB-435; test: Selectivity ratio, IC50 for human MDA-MB-435 cells to IC50 for human HCT116 cells; format: functional
[6] = Selectivity ratio, IC50 for […] cells to IC50 for human HCT116 cells; format: functional
[7] = test system: A10; test: Effect on actin cytoskeleton in rat A10 cells assessed as loss of F-actin filament at 52 nM by TRITC-phalloidin staining; format: functional, cell-based
Outline: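 A-10 cells on glass coverslips in BME + 10% fetal calf serum, exposed 24 h, then fixed with 3% paraformaldehyde, permeabilized with 0.2% Triton X-100, and reduced with NaBH4. Stained 45 min with 100 nM TRITC-phalloidin plus DAPI. F-actin examined by fluorescence microscopy against vehicle-treated control.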

[8] = test system: HCT-116; test: Cytotoxicity against human HCT116 cells after 120 hrs; conditions: HCT-116, 120 h
[9] = test system: HCT-116; test: Cytotoxicity against human HCT116 cells assessed as clonogenic concentration required for 10% surviving fraction after 2 hrs; format: functional
Outline: (§1)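 HCT-116 cells seeded at 200 or 20,000 per 60 mm dish in RPMI + 10% FBS. Drug added at a final top concentration of 10 µg/mL (10.5 µM) with 10-fold dilutions, for 2 h or 24 h then replaced by drug-free medium, or left continuously (168 h). After 7 days, colonies stained with methylene blue; colonies of ≥50 cells counted and normalized to untreated control.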

[10] = test system: HCT-116; test: Antitumor activity against human HCT116 cells xenografted in SCID mouse assessed as tumor growth rate at 0.31 mg/kg, iv dosed daily for 5 days relative to control; format: functional, organism-based; design: dose 0.31 mg/kg
Outline: (§2)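 HCT-116 tumor cells from tissue, 10^6 implanted subcutaneously into pooled SCID mice (>17 g, weights within 5 g), 5 per group. Starting 1 day after inoculation, bolus tail-vein iv daily for 5 days. Vehicle: DMSO stock diluted 1:1 with Cremophor-propylene glycol (40:60), then ≥10-fold with saline. Minimum %T/C reported; sacrifice at day 30.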

[11] = test system: HCT-116; test: Antitumor activity against human HCT116 cells xenografted in SCID mouse at 0.62 mg/kg, iv daily for 5 days relative to control; format: functional, organism-based; design: dose 0.62 mg/kg; outline: as §2
[12] = Toxicity in human HCT116 cells xenografted in SCID mouse assessed as maximum tolerated dose; format: organism-based, HCT-116; conditions: in vivo, read-out: Activity
[13] = test system: HCT-116; test: Cytotoxicity against human HCT116 cells assessed as clonogenic concentration required for 10% surviving fraction after 24 hrs; format: functional; outline: as §1
[14] = test system: HCT-116; test: Cytotoxicity against human HCT116 cells assessed as clonogenic concentration required for 10% surviving fraction after 7 days; format: functional; outline: as §1

| Structure (SMILES) | IC50 [1] | IC50 [2] | IC50 [3] | Ratio IC50 [4] | Ratio IC50 [5] | Ratio IC50 [6] | Activity [7] | IC50 [8] | Activity [9] | Activity [10] | Activity [11] | MTD [12] | Activity [13] | Activity [14] |
| --- | --- | --- | --- | --- | --- | --- | --- | --- | --- | --- | --- | --- | --- | --- |
| CC[C@H](C)[C@H](O)C(=O)NCC(=O)N(C)[C@H](C(=O)NCC(=O)N(C)[C@H](C(=O)N(C)[C@@H](Cc1ccccc1)C(=O)N[C@@H](C)C(=O)C(C)(C)C(=O)N[C@@H](C)C(=O)N[C@H](CC)[C@H](C)C(=O)O)C(C)C)[C@@H](C)CC ({Pentanoyl(2S-OH,3S-Me)}-G[NMeI]G[NMeV][NMeF][X2]A-X3) | 94 nM | 230 nM | > 1000 nM | 5 | 14 | 10 | Active | 16 nM |  |  |  |  |  |  |
| CC[C@H](C)[C@@H]1OC(=O)[C@@H](C)[C@@H](CC)NC(=O)[C@H](C)NC(=O)C(C)(C)C(=O)[C@H](C)NC(=O)[C@H](Cc2ccccc2)N(C)C(=O)[C@H](C(C)C)N(C)C(=O)CNC(=O)[C@H]([C@@H](C)CC)N(C)C(=O)CNC1=O [DESMETHOXYMAJUSCULAMIDE C] (cyclo(A[X1]G[NMeI]G[NMeV][NMeF][X2])) | 63 nM | 220 nM | > 1000 nM | 5 | 11 | 10 | Active | 20 nM | >10.5 µM | Active | Active | 2.5 mg/kg | >10.5 µM | 2.1 nM |
